Measurements collected from several papers.
Lines come from different studies, so protocols differ.
F2: Prothrombin (F2, Homo sapiens, UniProt P00734)
PDE4D: 3',5'-cyclic-AMP phosphodiesterase 4D (PDE4D, Homo sapiens, UniProt Q08499)
MEP1B: Meprin A subunit beta (MEP1B, Homo sapiens, UniProt Q16820)
CDK7 with cyclin H: Cyclin-dependent kinase 7, with cyclin H (CDK7, Homo sapiens, UniProt P50613)
KCNK18: Potassium channel subfamily K member 18 (KCNK18, Homo sapiens, UniProt Q7Z418)
HDAC6: Protein deacetylase HDAC6 (HDAC6, Homo sapiens, UniProt Q9UBN7)
Dihydroorotate dehydrogenase, mitochondrial, putative: Dihydroorotate dehydrogenase, mitochondrial, putative (Plasmodium vivax, UniProt A5K1N1)
GRM7: Metabotropic glutamate receptor 7 (GRM7, Homo sapiens, UniProt Q14831)

SMILES	target	effect on	mode	method	time	setting	IC50 [nM]
CC(C)Cc1ncc(Cc2ccc(O)cc2)[nH]c1=O	Calpain-1 catalytic subunit (CAPN1, Homo sapiens, UniProt P07384)	enzyme activity	inhibitor				3900
COc1cc(/C=N/n2c(C)nc3ccc(Br)cc3c2=O)ccc1O	F2	enzyme activity	inhibitor				42500
Cc1ccc(-c2ccc(O)cc2)c(C(=C2C=CC(=O)C=C2)c2ccc(O)cc2)c1C#Cc1ccc(O)cc1	PDE4D	enzyme activity	inhibitor				175
O=C(CCN(Cc1ccncc1)Cc1ccc(Cl)c(O)c1F)NO	MEP1B	enzyme activity	inhibitor				703
COc1ccc2c(Oc3ccc4c(C(=O)Nc5ccccc5N)cccc4c3)ccnc2c1	Tyrosine-protein kinase SYK (SYK, Homo sapiens, UniProt P43405)	enzyme activity	inhibitor				> 500
CC(C)=CCC[C@@H](C)c1ccc(C)c(O)c1	UDP-glucuronosyltransferase 2B7 (UGT2B7, Homo sapiens, UniProt P16662)	enzyme activity	inhibitor		1 h		42100
Cc1nc2ccccc2c(=O)n1NC(=O)CSc1nc2ccccc2c(=O)n1-c1ccccc1	F2	enzyme activity	inhibitor				5010
O=C(CCN(Cc1ccc2c(c1)OCO2)Cc1ccc(Cl)c(O)c1F)NO	MEP1B	enzyme activity	inhibitor				146
CC/C=C\C/C=C\C/C=C\C/C=C\C/C=C\CCCC(=O)O	DNA-directed DNA polymerase (Enterobacteria phage T4, UniProt P04415)	enzyme activity	inhibitor				> 100000
CC(C)C[C@H](NC(=O)[C@H](CCC(=O)O)NC(=O)[C@@H](NC(=O)[C@H](CO)NC(=O)[C@H](CCCCN)NC(=O)[C@H](CCC(N)=O)NC(=O)[C@H](Cc1ccc(O)cc1)NC(=O)[C@H](CCCNC(=N)N)NC(=O)[C@@H](N)CCCNC(=N)N)[C@@H](C)O)C(=O)O	Antigen peptide transporter 1/Antigen peptide transporter 2 (Homo sapiens, UniProt Q03518+Q03519)	ligand displacement					100
N#Cc1nc(NCc2cccc(-c3cc4ccccc4n3S(=O)(=O)c3ccccc3)c2)c2ncn(CCCO)c2n1	Cathepsin B-like cysteine protease (Trypanosoma brucei, UniProt Q6R7Z5)	enzyme activity	inhibitor				> 15000
O=c1cc(-c2ccccc2)oc2ccc3ccccc3c12	CDK7 with cyclin H	enzyme activity	inhibitor	ADP detection			2970
COC(=O)C1=C(C)NC(C)=C(C(=O)OCCN(C)Cc2ccccc2)C1c1cccc([N+](=O)[O-])c1 (stereo not drawn)	KCNK18	ion flux	inhibitor				21900
COc1cc2c(NC3CCN(C)CC3)nc(N3CCCN(C)CC3)nc2cc1OCCCCCCN(C)C	Histone-lysine N-methyltransferase EHMT2 (EHMT2, Homo sapiens, UniProt Q96KQ7)	enzyme activity	inhibitor				1500
O=C(CCN(Cc1cccnc1)Cc1ccc2c(c1)OCO2)NO	MEP1B	enzyme activity	inhibitor				9650
CC[C@H](C)[C@H](NC(C)=O)C(=O)N[C@@H](CCC(=O)O)C(=O)N[C@H](C(=O)N[C@H](C=O)CC(=O)O)[C@@H](C)O	Caspase-10 (CASP10, Homo sapiens, UniProt Q92851)	enzyme activity	inhibitor				12.5
CN(C)C/C=C/C(=O)Nc1ccc(C(=O)N2CC[C@@H](Nc3ncc(Cl)c(-c4c[nH]c5ccccc45)n3)C2)cc1	CDK7 with cyclin H	enzyme activity	inhibitor	FRET			6.33
CCCON(Cc1ccc(C(=O)NO)cc1)C(=O)Nc1ccc(N(C)C)cc1	HDAC6	enzyme activity	inhibitor	fluorescence			22
CC(C)(C)n1nc(-c2ccc3nc(OC4CC4)ccc3c2)c(C(N)=O)c1N	Mitogen-activated protein kinase 1 (MAPK1, Homo sapiens, UniProt P28482)	cell-free assay					> 10000
CNC(=O)[C@H](Cc1ccccc1)NC(=O)[C@H](CC(C)C)[C@H](CSc1cccs1)C(=O)NO	Disintegrin and metalloproteinase domain-containing protein 8 (Homo sapiens, UniProt P78325)	enzyme activity	inhibitor	fluorescence			46
Cc1nc2ccccc2n1Cc1nc(C(=O)NO)co1	HDAC6	enzyme activity	inhibitor				3710

SMILES	target	effect on	mode	method	time	setting	IC50 [nM]
COc1cc(N2CCN(C)CC2)ccc1Nc1ncc2c(n1)N(C)c1ccccc1C(=O)N2	Mitogen-activated protein kinase 7 (MAPK7, Homo sapiens, UniProt Q13164)	enzyme activity	inhibitor	radiometric			1200
Cc1nc2ccccc2n1Cc1cc(F)c(C(=O)NO)c(F)c1	HDAC6	enzyme activity	inhibitor				946
COc1cc(/C=N/n2c(C)nc3ccc(C)cc3c2=O)ccc1OCc1ccccc1	F2	enzyme activity	inhibitor				26600
COCCOC(=O)C1=C(C)NC(C)=C(C(=O)OC(C)C)C1c1cccc([N+](=O)[O-])c1 (stereo not drawn)	Potassium channel subfamily K member 9 (KCNK9, Homo sapiens, UniProt Q9NPC2)	ion flux	inhibitor				> 30000
COc1ccc(C2=NN(C3CCCCCC3)C(=O)[C@@H]3CC=CC[C@H]23)cc1-c1ccc(C(=O)NCC(N)=O)cc1 (relative stereo)	PDE4D	enzyme activity	inhibitor				251
Cc1nc(Nc2ccc(S(F)(F)(F)(F)F)cc2)c2c(C(F)(F)F)noc2n1	Dihydroorotate dehydrogenase, mitochondrial, putative	enzyme activity	inhibitor	absorbance			66
COc1ccc([C@@H]2CN(C(=O)[C@@H](O)CO)C[C@@]2(C)[C@@H](C)O)cc1OC1CN(c2ccc(C)cn2)C1	PDE4D	enzyme activity	inhibitor				0.14
CC#Cc1cncc(-c2ccc3c(c2)[C@@]2(N=C(C)C(N)=N2)[C@]2(CC[C@H](OC)CC2)C3)c1	Cathepsin D (CTSD, Homo sapiens, UniProt P07339)	enzyme activity	inhibitor				16100
C[C@@H]1O[C@H](OP(=O)(O)OP(=O)(O)OC[C@H]2O[C@@H](n3cnc4c(=O)[nH]c(N)nc43)[C@H](O)[C@@H]2O)[C@@H](F)[C@H](O)[C@@H]1O	Alpha-(1,3)-fucosyltransferase 7 (FUT7, Homo sapiens, UniProt Q11130)	cell-free assay					~2500
O=C(N[C@@H](Cc1c[nH]c2ccccc12)C(=O)O)c1ccc(Cl)cc1	Free fatty acid receptor 3 (FFAR3, Homo sapiens, UniProt O14843)	GTPγS binding	antagonist			cell membranes	> 31600
O=C1NC(=O)/C(=C/c2ccc(OCCNc3nc4c(cnn4C4CCCC4)c(=O)[nH]3)c(F)c2)S1	PDE4D	enzyme activity	inhibitor				495
O=C(Nc1cccnc1)N1CCC(Cc2cccc(Oc3ccc(C(F)(F)F)cn3)c2)CC1	Liver carboxylesterase 1 (CES1, Homo sapiens, UniProt P23141)	enzyme activity	inhibitor				> 10000
CCOC(=O)C1=C(C)NC(C)=C(C(=O)OC)C1c1cccc([N+](=O)[O-])c1 (stereo not drawn)	KCNK18	ion flux	inhibitor				19800
O=C(O)[C@H]1O[C@@H](O[C@H]2[C@H](O)[C@@H](NS(=O)(=O)O)[C@@H](OCCNS(=O)(=O)O)O[C@@H]2COS(=O)(=O)O)[C@H](O)[C@@H](O)[C@@H]1O[C@H]1O[C@H](COS(=O)(=O)O)[C@@H](O)[C@H](O)[C@H]1NS(=O)(=O)O	Coagulation factor X (F10, Bos taurus, UniProt P00743)	enzyme activity	inhibitor	absorbance			> 2000
O=c1cc(-c2ccc3c(c2)OCO3)oc2c1ccc1occc12	CDK7 with cyclin H	enzyme activity	inhibitor	ADP detection			> 100000
COc1cc(/C=N/n2c(C)nc3ccc(C)cc3c2=O)cc([N+](=O)[O-])c1O	F2	enzyme activity	inhibitor				210000
CCCC[C@H](NC(=O)[C@H](C)c1c(C)[nH]c2ccc(O)cc12)c1ncc(-c2cc3ccccc3nc2OC)[nH]1	HDAC6	enzyme activity	inhibitor				> 45000
COc1ccc(-c2nnc(-c3cc(OC(F)(F)F)ccc3-n3ccnc3)o2)cc1OC	GRM7	calcium signal	antagonist				600
Cc1nc2ccc(Br)cc2c(=O)n1/N=C/c1ccc(C(=O)O)cc1	F2	enzyme activity	inhibitor				48600
Cc1nc(Nc2ccc(C)c(Cl)c2)c2c(C)noc2n1	Dihydroorotate dehydrogenase, mitochondrial, putative	enzyme activity	inhibitor	absorbance			260
COc1ccc(-c2coc(-c3cc(OC(F)(F)F)ccc3-n3cncn3)n2)cc1OC	GRM7	calcium signal	antagonist				> 10000
